Assay outcomes from PubChem BioAssay.
Hits are enriched below; roughly 3.1% of the tested compounds scored in any of these assays.
KCNQ1 act: potentiators or activators of human KCNQ1 potassium channel | P51787 | B-score at 10 µM | 0.35% of 310,000 active | CHO-K1 KCNQ1, thallium flux FluxOR fluorescence; hits give high values;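 active means fluorescence ratio B-score, a plate-corrected score, at least three library SD, with initial intensity B-score within 5 SD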
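assay system = CHO-K1 cells stably expressing KCNQ1 | medium = assay buffer, equal DMSO in all wells | timing = 37 °C overnight plating, 90-min dark dye load, 20-min compound pretreatment | measured by = kinetic FluxOR thallium fluorescence, 10-s 1-Hz baseline, 110-s post-stimulus read | measure = fluorescence change relative to baseline, converted to B score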
KCNK9 block: inhibitors of human KCNK9 two-pore domain potassium channel; HEK293 KCNK9, FluxOR thallium flux fluorescence; hits give low values; B-score at 10 µM; 1.2% of 310,000 active; Q9NPC2; AID 488922;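 active means ratio B-score over 3 SD below the library mean, with starting fluorescence within 5 SD of its mean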;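 further: negative B-score means less thallium flux so channel inhibition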
Target sequence (Q9NPC2 whole entry, looked up, the tested form may be a part): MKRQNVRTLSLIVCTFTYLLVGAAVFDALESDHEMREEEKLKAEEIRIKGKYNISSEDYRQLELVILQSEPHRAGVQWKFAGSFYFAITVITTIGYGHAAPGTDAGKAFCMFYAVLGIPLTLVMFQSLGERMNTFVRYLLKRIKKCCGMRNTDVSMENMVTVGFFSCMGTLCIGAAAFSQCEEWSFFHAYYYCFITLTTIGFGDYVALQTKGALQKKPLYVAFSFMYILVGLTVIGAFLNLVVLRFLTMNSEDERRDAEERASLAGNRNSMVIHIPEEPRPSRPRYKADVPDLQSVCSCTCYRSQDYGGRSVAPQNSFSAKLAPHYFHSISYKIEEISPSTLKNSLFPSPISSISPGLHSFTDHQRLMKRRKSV
KCNK3 inh: human KCNK3 channel inhibition, primary screen; CHO-KCNK3 thallium flux, FluxOR fluorescence; hits give low values; 0.84% of 340,000 active; B-score at 10 µM;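 active means B-score under library mean minus 4 SD, starting fluorescence ratio at most library mean plus 5 SD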;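 further: more negative B-score means stronger inhibition of thallium flux through KCNK3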
KCNQ1 block: inhibitors of human KCNQ1 potassium channel | CHO-K1 KCNQ1, FluxOR thallium flux fluorescence; hits give high values | B-score at 10 µM | 1.3% of 310,000 active | P51787 | AID 2642;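 active means compounds whose thallium flux B-score, printed positive for inhibition, exceeds three library SD while starting fluorescence stays within three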;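 further: channel opened by potassium depolarization with thallium stimulus after 20 min compound exposure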
hERG rescue: shields human hERG channel from block by proarrhythmic agents; 0.51% of 310,000 active; Q12809; activation (rescue from dofetilide block), less the hit threshold, % at 10 µM; CHO-hERG, FluxOR thallium flux, dofetilide IC70 present;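 active means activation above the mean of controls blocked by dofetilide plus 5 SD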;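 further: thallium influx through hERG after potassium depolarization seen as dye fluorescence rise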
The depositor's hits bear a star; i = inactive; x = no result shown.

SMILES | KCNQ1 act | KCNK9 block | KCNK3 inh | KCNQ1 block | hERG rescue
CCn1c(=O)n(CC)c2cc(N3CCCC3)c(NC(=O)c3cc(Cl)ccc3OC)cc21 | i | i | i | i | -5.7
COc1ccc(C(=O)NN/C(C)=C/C(=O)c2ccccc2)cc1 | i | i | i | i | 9.1*
CCC(=O)Nc1nc2ccc([N+](=O)[O-])cc2s1 | i | i | i | i | -13.9
O=C(O)CCCCn1c(SCC(=O)Nc2ccccc2C(F)(F)F)nc2ccsc2c1=O | i | i | i | i | -3.7
Fc1ccc(CNC(=S)Nc2cccc(Cl)c2)cc1 | i | i | i | i | -17.5
CC(C)C[C@@H](CO)NS(=O)(=O)c1c(F)cccc1F | x | x | i | x | x
Oc1c(/C=N/c2ccccn2)sc2ccccc12 | 11* | i | i | i | -9.1
CCOC(=O)c1c(C)cccc1OCC(N)=O | i | i | i | i | 6.2*
Cc1cc(C)nc(SCc2nnc(SCC(=O)Nc3nc(-c4ccccc4)cs3)n2-c2ccccc2)n1 | i | i | i | i | 6.5*
CCOc1ccc(NC(=O)C(=O)NCCN2CCN(C(=O)c3ccc(C)cc3)CC2)cc1 | i | i | i | i | -10.9
N#C/C(=C\c1ccccc1)C(=O)NNS(=O)(=O)c1ccc(Br)cc1 | x | x | i | x | x
CN(c1ccc(C(=O)NCc2ccc3c(c2)OCO3)cc1)S(=O)(=O)c1ccccc1 | i | i | i | i | -12.4
O=C(Nc1ccccc1N1CCN(C(=O)c2ccccc2)CC1)c1cc2ccccc2o1 | x | x | -9.7* | x | x
CN(C)C(=O)CN1CCN(C(=O)CCl)CC1 | i | i | i | i | 5.1*
COc1cccc(C=NCCCN=Cc2cccc(OC)c2O)c1O | i | i | i | i | 5.7*
COc1ccccc1CNC(=O)C(=O)NCC1CCCN1S(=O)(=O)c1cccs1 (stereo unspecified) | i | i | i | i | -15.1
CCc1ccc2[nH]c(=O)c(CN(CCCN3CCOCC3)C(=O)Nc3cccc(Cl)c3)cc2c1 | i | i | i | 6* | -26.0
NC(=O)CN1CCN(c2cccc(Cl)c2)CC1 | i | i | i | i | -10.8
COC(=O)N1C(=O)[C@](Cc2ccccc2)(c2ccccc2)N1C(=O)OC | i | i | i | i | -3.2
CC1CCC(C(C)C)C2=C1C(C#N)(C#N)C(C#N)(C#N)C(c1ccccc1)N2 (stereo unspecified) | i | i | i | 7* | -18.2
CCC[C@@H](O)c1cc2cc(OC)c(OC)cc2c(=O)o1 | x | x | i | x | x
O=C(COC(=O)CNC(=O)c1ccccc1F)Nc1ncc(Cl)cc1Cl | x | x | i | x | x
Fc1ccc(-n2cc(-c3ccccc3)c3c(=S)nc[nH]c32)cc1 | 10* | i | i | i | 1.1
CS(=O)(=O)N(Cc1ccc(Cl)cc1)c1ccc(C(=O)N/N=C/c2cc3ccccc3nc2Cl)cc1 | i | -7.35* | i | i | -8.5
CC(=O)N1CCCC1(C(=O)O)c1ccccc1 (stereo unspecified) | i | i | i | i | -4.2
SMILES | KCNQ1 act | KCNK9 block | KCNK3 inh | KCNQ1 block | hERG rescue
CC(C)c1ccc2c(c1)CC[C@H]1[C@](C)(CN)CCC[C@]21C | x | x | i | x | x
COc1cc(Cl)c(C)cc1NC(=O)Cc1cccs1 | i | i | i | i | 1.0
Cn1c(=O)c2c(ncn2CC(=O)OCC(=O)Nc2ccc(F)cc2F)n(C)c1=O | x | x | i | x | x
COc1ccc(OC)c(C2=CC(=O)C[C@H](c3ccc4c(c3)OCO4)C2)c1 | x | x | i | x | x
CC1CC(C)CN(C(=O)CCCNC(=O)c2ccc(Cl)cc2)C1 (stereo unspecified) | i | i | i | i | -6.8
COc1ccc(Cl)cc1NC(=S)NCCSc1ccc(C)cc1 | i | -8.06* | i | i | -8.2
Cc1ccccc1CN(C)CC(=O)Nc1ccccc1Oc1ccccc1 | i | -7.54* | i | i | -13.8
COc1cc(/C=C2\C(=O)ON=C2c2ccccc2)cc(Br)c1O | i | i | i | 7* | -31.0
COc1ccc(OC)c(Nc2ncnc3sccc23)c1 | i | i | i | i | -3.8
N#Cc1c(NC(=O)COC(=O)C2CC3C=CC2C3)oc(-c2ccccc2)c1-c1ccccc1 (stereo unspecified) | i | i | i | 10* | -17.8
CC1CCCCCCC1OC(=O)c1ccccc1C(=O)O (stereo unspecified) | x | x | i | x | x
O=C(CC(O)(c1ccccc1)c1ccccc1)Nc1ccccn1 | x | x | i | x | x
CC1CCCCC1NC(=O)COC(=O)c1ccc2c(c1)NC(=O)CS2 (stereo unspecified) | x | x | i | x | x
Cc1ccc(/C=C/C(=O)N2CCCC(C)C2)cc1 (stereo unspecified) | i | i | i | i | -15.1
CCCCCCC[C@@H](C/C=C/CCC(=O)N(C)C/C(=C/Cl)C/C(=C\C(=O)N1CC(OC)=CC1=O)OC)OC | x | x | -8.8* | x | x
COc1ccc(-c2csc(NC(=S)NC(=O)c3ccco3)n2)cc1Br | i | i | i | i | 11.4*
O=C(CSc1cn[nH]n1)Nc1cccc(C(=O)O)c1 | i | i | i | i | -9.3
N#Cc1ccc(-c2nc3ccccc3c(=O)n2O)cc1 | i | i | i | i | -4.2
Cc1cc(-c2nnc(SCC(=O)Nc3cccc(Cl)c3)n2N)n[nH]1 | i | i | i | i | -3.5
CC(C)(C)c1ccc(-c2nnc(SCCC#N)n2C2CCCC2)cc1 | i | i | i | 6* | -17.7
CCOc1ccc(C(=O)NN2CCOCC2)cc1 | i | i | i | i | -3.2
CCN(CC)c1ccc2cc(NC(=O)CCC(=O)O)c(=O)oc2c1 | i | i | i | 14* | -26.0
O=[N+]([O-])c1cccc(-c2ccc(/C=N/Nc3nc(N4CCCCC4)nc(N4CCCCC4)n3)o2)c1 | i | i | i | 7* | -15.7
CN(C(=O)c1cccc(NC(=O)Cc2ccc(NC(=O)C3CCN(C(=O)c4ccccc4)CC3)cc2)c1)C1CCCCC1 | x | x | i | x | x
Cc1ccc(C(=O)Nc2nc3ccc(S(C)(=O)=O)cc3s2)o1 | i | i | i | i | 38.1*
COc1ccc(NC(=O)CSc2nnc(Cc3ccccc3)c(=O)n2N)cc1OC | i | i | i | i | -6.6
CCOc1ccc(/C=C2/SC(=O)NC2=S)cc1 | 112* | i | i | i | 37.1*
COC(=O)c1sc(NC(=O)c2oc3ccccc3c2C)nc1C | i | i | i | i | -2.4
